According to ChEMBL document CHEMBL1158482, “Dopamine D2, D3, and D4 selective phenylpiperazines as molecular probes to explore the origins of subtype specific receptor binding” (J Med Chem, 2009):

Key:
Format in all cases: cell-based
[1] = Displacement of [3H]spiperone from human cloned dopamine D2L receptor D3.32E mutant expressed in HEK293 cells
How it was run: (§1)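 Wild-type or mutant receptor cDNA transiently transfected into HEK-293 cells (CaHPO4 or TransIT-293), grown in MEM with 10% FBS at 37 °C, 5% CO2, harvested 48 h post-transfection. Membranes prepared by homogenization and spin at 50000g.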

D(3) dopamine receptor [2] = molecular target: D(3) dopamine receptor (Homo sapiens, UniProt P35462, V87F); assay: Displacement of [3H]spiperone from human cloned dopamine D3 receptor V2.61F mutant expressed in HEK293 cells
D(3) dopamine receptor [3] = molecular target: D(3) dopamine receptor (Homo sapiens, UniProt P35462, S182I/V180E); assay: Displacement of [3H]spiperone from human cloned dopamine D3 receptor V180E/S182I mutant expressed in HEK293 cells
[4] = Displacement of [3H]spiperone from human cloned dopamine D2L receptor V2.61F mutant expressed in HEK293 cells; how it was run: as §1
D(2) dopamine receptor [5] = molecular target: T1, D(2) dopamine receptor (Homo sapiens, UniProt P14416); assay: Displacement of [3H]spiperone from wild type human cloned dopamine D2L receptor expressed in HEK293 cells
HEK293 [6] = assay: Selectivity ratio of Ki for human cloned dopamine D2L receptor L2.64F mutant to Ki for wild type human cloned dopamine D2L receptor expressed in HEK293 cells
How it was run: (§2)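 Wild-type or mutant receptor cDNA transiently transfected into HEK-293 cells, which were grown in MEM with 10% FBS at 37 °C and 5% CO2 and harvested 48 h after transfection. Membranes were homogenised and pelleted at 50000g. Competition against [3H]spiperone (0.1-0.7 nM final) used 20-200 μg/mL protein. Ki was derived from EC50, 2-18 independent experiments in triplicate. Ratios are mutant Ki over wild-type Ki.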

HEK293 [7] = assay: Selectivity ratio of Ki for human cloned dopamine D3 receptor V2.61F mutant to Ki for wild type human cloned dopamine D3 receptor expressed in HEK293 cells; how it was run: as §2
HEK293 [8] = assay: Selectivity ratio of Ki for human cloned dopamine D2L receptor H6.55F mutant to Ki for wild type human cloned dopamine D2L receptor expressed in HEK293 cells; how it was run: as §2
HEK293 [9] = assay: Selectivity ratio of Ki for human cloned dopamine D2L receptor E181V/I183S mutant to Ki for wild type human cloned dopamine D2L receptor expressed in HEK293 cells; how it was run: as §2
D(3) dopamine receptor [10] = molecular target: D(3) dopamine receptor (Homo sapiens, UniProt P35462, H349A); assay: Displacement of [3H]spiperone from human cloned dopamine D3 receptor H6.55A mutant expressed in HEK293 cells
D(3) dopamine receptor [11] = molecular target: D(3) dopamine receptor (Homo sapiens, UniProt P35462, F106L/V107M/V87F); assay: Displacement of [3H]spiperone from human cloned dopamine D3 receptor V2.61F/FV3.28,3.29LM mutant expressed in HEK293 cells
HEK293 [12] = assay: Selectivity ratio of Ki for human cloned dopamine D3 receptor L2.64F mutant to Ki for wild type human cloned dopamine D3 receptor expressed in HEK293 cells; how it was run: as §2
HEK293 [13] = assay: Selectivity ratio of Ki for human cloned dopamine D2L receptor H6.55A mutant to Ki for wild type human cloned dopamine D2L receptor expressed in HEK293 cells; how it was run: as §2
HEK293 [14] = assay: Selectivity ratio of Ki for human cloned dopamine D3 receptor H6.55A mutant to Ki for wild type human cloned dopamine D3 receptor expressed in HEK293 cells; how it was run: as §2
[15] = Displacement of [3H]spiperone from human cloned dopamine D2L receptor V2.61F/FV3.28,3.29LM mutant expressed in HEK293 cells; how it was run: as §1
D(3) dopamine receptor [16] = molecular target: D(3) dopamine receptor (Homo sapiens, UniProt P35462, D110E); assay: Displacement of [3H]spiperone from human cloned dopamine D3 receptor D3.32E mutant expressed in HEK293 cells
[17] = Displacement of [3H]spiperone from human cloned dopamine D2L receptor L2.64F mutant expressed in HEK293 cells; how it was run: as §1
D(3) dopamine receptor [18] = molecular target: T2, D(3) dopamine receptor (Homo sapiens, UniProt P35462); assay: Displacement of [3H]spiperone from human cloned dopamine D3 receptor L2.64F mutant expressed in HEK293 cells
HEK293 [19] = assay: Selectivity ratio of Ki for human cloned dopamine D3 receptor D3.32E mutant to Ki for wild type human cloned dopamine D3 receptor expressed in HEK293 cells; how it was run: as §2
D(4) dopamine receptor [20] = molecular target: T3, D(4) dopamine receptor (Homo sapiens, UniProt P21917); assay: Displacement of [3H]spiperone from human cloned dopamine D4 receptor expressed in CHO cells
T3 sequence (P21917 whole entry): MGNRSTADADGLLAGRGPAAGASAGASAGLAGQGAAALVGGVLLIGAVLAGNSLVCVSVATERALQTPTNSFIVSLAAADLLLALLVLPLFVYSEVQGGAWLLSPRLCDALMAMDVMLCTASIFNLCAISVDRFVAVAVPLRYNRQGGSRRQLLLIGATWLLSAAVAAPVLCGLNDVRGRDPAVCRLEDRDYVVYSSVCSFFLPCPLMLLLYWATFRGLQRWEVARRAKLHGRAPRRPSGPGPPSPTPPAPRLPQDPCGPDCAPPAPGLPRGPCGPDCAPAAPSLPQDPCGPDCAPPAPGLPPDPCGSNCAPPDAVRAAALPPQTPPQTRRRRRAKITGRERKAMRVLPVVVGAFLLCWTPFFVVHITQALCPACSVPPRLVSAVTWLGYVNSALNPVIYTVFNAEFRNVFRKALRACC
How it was run: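 Membranes from CHO cells stably expressing human D4 (Bmax 700-1800 fmol/mg). Curves fit by nonlinear regression, sigmoid model giving IC50 and slope; Ki ± SEM from 2-9 experiments in triplicate.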

HEK293 [21] = assay: Selectivity ratio of Ki for human cloned dopamine D3 receptor FV3.28,3.29LM mutant to Ki for wild type human cloned dopamine D3 receptor expressed in HEK293 cells; how it was run: as §2
HEK293 [22] = assay: Selectivity ratio of Ki for human cloned dopamine D3 receptor V180E/S182I mutant to Ki for wild type human cloned dopamine D3 receptor expressed in HEK293 cells; how it was run: as §2
[23] = Displacement of [3H]spiperone from human cloned dopamine D2L receptor H6.55F mutant expressed in HEK293 cells; how it was run: as §1
D(4) dopamine receptor [24] = molecular target: T3, D(4) dopamine receptor; assay: Displacement of [3H]spiperone from wild type human cloned dopamine D4 receptor expressed in HEK293 cells
D(3) dopamine receptor [25] = molecular target: T2, D(3) dopamine receptor; assay: Displacement of [3H]spiperone from human cloned dopamine D3 receptor expressed in CHO cells
D(3) dopamine receptor [26] = molecular target: T2, D(3) dopamine receptor; assay: Displacement of [3H]spiperone from wild type human cloned dopamine D3 receptor expressed in HEK293 cells
HEK293 [27] = assay: Selectivity ratio of Ki for human cloned dopamine D2L receptor V2.61F/FV3.28,3.29LM mutant to Ki for wild type human cloned dopamine D2L receptor expressed in HEK293 cells; how it was run: as §2
[28] = Displacement of [3H]spiperone from human cloned dopamine D2L receptor FV3.28,3.29LM mutant expressed in HEK293 cells; how it was run: as §1
HEK293 [29] = assay: Selectivity ratio of Ki for human cloned dopamine D3 receptor V2.61F/FV3.28,3.29LM mutant to Ki for wild type human cloned dopamine D3 receptor expressed in HEK293 cells; how it was run: as §2
D(3) dopamine receptor [30] = molecular target: T2, D(3) dopamine receptor; assay: Displacement of [3H]spiperone from human cloned dopamine D3 receptor FV3.28,3.29LM mutant expressed in HEK293 cells
CHO [31] = assay: Selectivity ratio of Ki for human cloned dopamine D2L receptor to Ki for human cloned dopamine D3 receptor expressed in CHO cells
HEK293 [32] = assay: Selectivity ratio of Ki for human cloned dopamine D2L receptor V2.61F mutant to Ki for wild type human cloned dopamine D2L receptor expressed in HEK293 cells; how it was run: as §2
CHO [33] = assay: Selectivity ratio of Ki for human cloned dopamine D2L receptor to Ki for human cloned dopamine D4 receptor expressed in CHO cells
HEK293 [34] = assay: Selectivity ratio of Ki for human cloned dopamine D2L receptor D3.32E mutant to Ki for wild type human cloned dopamine D2L receptor expressed in HEK293 cells; how it was run: as §2
[35] = Displacement of [3H]spiperone from human cloned dopamine D2L receptor H6.55A mutant expressed in HEK293 cells; how it was run: as §1
D(2) dopamine receptor [36] = molecular target: D(2) dopamine receptor (Homo sapiens, UniProt P14416, E181V/I183S); assay: Displacement of [3H]spiperone from human cloned dopamine D2L receptor E181V/I183S mutant expressed in HEK293 cells; how it was run: as §2
D(2) dopamine receptor [37] = molecular target: T1, D(2) dopamine receptor; assay: Displacement of [3H]spiperone from human cloned dopamine D2L receptor expressed in CHO cells
HEK293 [38] = assay: Selectivity ratio of Ki for human cloned dopamine D2L receptor FV3.28,3.29LM mutant to Ki for wild type human cloned dopamine D2L receptor expressed in HEK293 cells; how it was run: as §2

Chain of D(3) dopamine receptor (Homo sapiens, UniProt P35462, V87F) (P35462 as listed by the source V87F): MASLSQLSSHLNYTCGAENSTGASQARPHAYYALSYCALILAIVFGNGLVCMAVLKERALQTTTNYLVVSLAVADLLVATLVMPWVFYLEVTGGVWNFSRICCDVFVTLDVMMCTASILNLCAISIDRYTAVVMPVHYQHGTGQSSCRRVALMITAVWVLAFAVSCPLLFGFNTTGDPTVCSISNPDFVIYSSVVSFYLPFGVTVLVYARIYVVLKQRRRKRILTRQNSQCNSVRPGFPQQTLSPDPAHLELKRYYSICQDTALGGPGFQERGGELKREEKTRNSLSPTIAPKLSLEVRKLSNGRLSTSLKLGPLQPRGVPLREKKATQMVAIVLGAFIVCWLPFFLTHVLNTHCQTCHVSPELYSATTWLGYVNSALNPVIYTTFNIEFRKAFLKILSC
Chain of D(2) dopamine receptor (Homo sapiens, UniProt P14416, E181V/I183S) (P14416 whole entry E181V/I183S): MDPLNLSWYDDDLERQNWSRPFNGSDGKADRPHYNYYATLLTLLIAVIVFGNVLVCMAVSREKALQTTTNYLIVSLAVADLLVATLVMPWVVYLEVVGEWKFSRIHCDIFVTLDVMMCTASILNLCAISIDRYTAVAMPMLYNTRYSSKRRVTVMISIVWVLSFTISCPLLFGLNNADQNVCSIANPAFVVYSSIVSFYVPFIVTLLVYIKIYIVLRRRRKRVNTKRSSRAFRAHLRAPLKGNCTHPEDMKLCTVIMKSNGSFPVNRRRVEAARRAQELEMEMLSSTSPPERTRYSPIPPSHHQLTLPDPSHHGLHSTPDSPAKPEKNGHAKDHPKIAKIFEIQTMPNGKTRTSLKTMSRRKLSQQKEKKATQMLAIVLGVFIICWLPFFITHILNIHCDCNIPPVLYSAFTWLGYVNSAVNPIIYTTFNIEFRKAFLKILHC
Chain of D(3) dopamine receptor (Homo sapiens, UniProt P35462, S182I/V180E) (P35462 as listed by the source V180E/S182I): as the sequence (P35462 as listed by the source V87F) above, with F87V, V180E, S182I counted along it
Chain of D(3) dopamine receptor (Homo sapiens, UniProt P35462, H349A) (P35462 as listed by the source H349A): as the sequence (P35462 as listed by the source V87F) above, with F87V, H349A counted along it
Chain of D(3) dopamine receptor (Homo sapiens, UniProt P35462, F106L/V107M/V87F) (P35462 as listed by the source V87F/F106L/V107M): as the sequence (P35462 as listed by the source V87F) above, with F106L, V107M counted along it
Chain of D(3) dopamine receptor (Homo sapiens, UniProt P35462, D110E) (P35462 as listed by the source D110E): as the sequence (P35462 as listed by the source V87F) above, with F87V, D110E counted along it
T2 sequence (P35462 whole entry): as the sequence (P35462 as listed by the source V87F) above, with S9G, F87V counted along it
T1 sequence (P14416 whole entry): as the sequence (P14416 whole entry E181V/I183S) above, with V181E, S183I counted along it

Ki (D(3) dopamine receptor [2]) [nM]	Ki (D(3) dopamine receptor [3]) [nM]	Ki (D(2) dopamine receptor [5]) [nM]	Ki (D(3) dopamine receptor [11]) [nM]	Ki (D(3) dopamine receptor [26]) [nM]	Ki (D(3) dopamine receptor [30]) [nM]	Structure (SMILES)	Ki [1] [nM]	Ki [4] [nM]	Ratio Ki (HEK293 [6])	Ratio Ki (HEK293 [7])	Ratio Ki (HEK293 [13])	Ratio Ki (HEK293 [21])	Ratio Ki (HEK293 [27])	Ki [28] [nM]	Ratio Ki (HEK293 [29])	Ratio Ki (CHO [31])	Ratio Ki (HEK293 [32])	Ratio Ki (CHO [33])	Ki [35] [nM]	Ratio Ki (HEK293 [38])	also measured
2300	340	350	51	770	44	COc1ccccc1N1CCN(Cc2cc3ccccn3n2)CC1	1500	94	1.8	3	0.18	0.06	0.15	46	0.07	0.23	0.27	230	63	0.13	Ratio Ki (HEK293 [8]): 1.2; Ratio Ki (HEK293 [9]): 10.5; Ki (D(3) dopamine receptor [10]): 61 nM; Ratio Ki (HEK293 [12]): 0.9; Ratio Ki (HEK293 [14]): 0.08; Ki [15]: 54 nM; Ki (D(3) dopamine receptor [16]): 680 nM; Ki [17]: 610 nM; Ki (D(3) dopamine receptor [18]): 720 nM; Ratio Ki (HEK293 [19]): 0.9; Ki (D(4) dopamine receptor [20]): 1.2 nM; Ratio Ki (HEK293 [22]): 0.44; Ki [23]: 590 nM; Ki (D(4) dopamine receptor [24]): 2.3 nM; Ki (D(3) dopamine receptor [25]): 1200 nM; Ratio Ki (HEK293 [34]): 4.4; Ki (D(2) dopamine receptor [36]): 3600 nM; Ki (D(2) dopamine receptor [37]): 280 nM
1900	–	220	1100	220	530	Clc1ccc(N2CCN(CCCCCc3cc4ccccn4n3)CC2)cc1	–	740	–	8.8	0.74	2.4	2.1	1100	5.1	0.43	3.3	3.5	170	4.9	Ki [15]: 470 nM; Ki (D(4) dopamine receptor [20]): 46 nM; Ki (D(3) dopamine receptor [25]): 370 nM; Ki (D(2) dopamine receptor [37]): 160 nM
9200	2500	2300	76	8300	730	Clc1ccc(N2CCN(Cc3cc4ccccn4n3)CC2)cc1	5100	1200	0.89	1.1	0.14	0.09	0.03	300	0.009	0.64	0.53	1500	320	0.13	Ratio Ki (HEK293 [8]): 0.7; Ratio Ki (HEK293 [9]): 19; Ki (D(3) dopamine receptor [10]): 46 nM; Ratio Ki (HEK293 [12]): 0.19; Ratio Ki (HEK293 [14]): 0.005; Ki [15]: 66 nM; Ki (D(3) dopamine receptor [16]): 12000 nM; Ki [17]: 2000 nM; Ki (D(3) dopamine receptor [18]): 1600 nM; Ratio Ki (HEK293 [19]): 1.4; Ratio Ki (HEK293 [22]): 0.31; Ki [23]: 1600 nM; Ki (D(4) dopamine receptor [24]): 6.8 nM; Ratio Ki (HEK293 [34]): 2.2; Ki (D(2) dopamine receptor [36]): 47000 nM

Structure (SMILES)	Ki (D(3) dopamine receptor [2]) [nM]	Ki (D(3) dopamine receptor [3]) [nM]	Ki (D(2) dopamine receptor [5]) [nM]	Ki (D(3) dopamine receptor [11]) [nM]	Ki (D(3) dopamine receptor [26]) [nM]	Ki (D(3) dopamine receptor [30]) [nM]	Ki [1] [nM]	Ki [4] [nM]	Ratio Ki (HEK293 [6])	Ratio Ki (HEK293 [7])	Ratio Ki (HEK293 [13])	Ratio Ki (HEK293 [21])	Ratio Ki (HEK293 [27])	Ki [28] [nM]	Ratio Ki (HEK293 [29])	Ratio Ki (CHO [31])	Ratio Ki (HEK293 [32])	Ratio Ki (CHO [33])	Ki [35] [nM]	Ratio Ki (HEK293 [38])	also measured
CSc1ccccc1N1CCN(CCCCNC(=O)c2cc3ccccn3n2)CC1	230	40	37	18	160	33	1300	130	3	–	0.3	36	0.7	65	80	46	3.4	0.25	11	1.8	Ratio Ki (HEK293 [8]): 4.3; Ratio Ki (HEK293 [9]): 3.4; Ki (D(3) dopamine receptor [10]): 0.76 nM; Ratio Ki (HEK293 [12]): 66; Ratio Ki (HEK293 [14]): 1.3; Ki (D(3) dopamine receptor [16]): 0.5 nM; Ki [17]: 120 nM; Ki (D(3) dopamine receptor [18]): 58 nM; Ki (D(4) dopamine receptor [20]): 65 nM; Ratio Ki (HEK293 [22]): 1.5; Ki [23]: 160 nM; Ki (D(4) dopamine receptor [24]): 310 nM; Ki (D(3) dopamine receptor [25]): 0.35 nM; Ratio Ki (HEK293 [34]): 34; Ki (D(2) dopamine receptor [36]): 130 nM; Ki (D(2) dopamine receptor [37]): 16 nM
